The values that follow come from ChEMBL document CHEMBL3120153, “Novel Quinoline-Based P2-P4 Macrocyclic Derivatives As Pan-Genotypic HCV NS3/4a Protease Inhibitors” (ACS Med Chem Lett, 2014).

pIC50: −log10 of the molar value.

Data set [1] deals with NS3 protease (Hepatitis C virus subtype 1b, UniProt Q0ZMF1, D168Y). Nature of the data set: Inhibition of Hepatitis C virus genotype 1b NS3/4A protease D168Y mutant assessed as substrate cleavage using Ac-C(Eu)DDMEEAbu(COO)ASK(QSY7)-amide as substrate incubated for 30 mins prior to substrate addition by time-resolved fluorescence assay.
The nature of data set [2]: Inhibition of Hepatitis C virus genotype 1b NS3/4A protease assessed as substrate cleavage using Ac-C(Eu)DDMEEAbu(COO)ASK(QSY7)-amide as substrate incubated for 30 mins prior to substrate addition by time-resolved fluorescence assay. Also on record: species or system Hepatitis C virus subtype 1b.
Data set [3] concerns the target NS3 protease (Hepatitis C virus subtype 1b, UniProt Q0ZMF1, A156V). The experiment in a line: Inhibition of Hepatitis C virus genotype 1b NS3/4A protease A156V mutant assessed as substrate cleavage using Ac-C(Eu)DDMEEAbu(COO)ASK(QSY7)-amide as substrate incubated for 30 mins prior to substrate addition by time-resolved fluorescence assay.
Data set [4] has as its target NS3 protease (Hepatitis C virus subtype 1b, UniProt Q0ZMF1, A156T). The experiment in a line: Inhibition of Hepatitis C virus genotype 1b NS3/4A protease A156T mutant assessed as substrate cleavage using Ac-C(Eu)DDMEEAbu(COO)ASK(QSY7)-amide as substrate incubated for 30 mins prior to substrate addition by time-resolved fluorescence assay.
The target in data set [5] is NS3 protease (Hepatitis C virus subtype 1b, UniProt Q0ZMF1, R155K). The experiment in a line: Inhibition of Hepatitis C virus genotype 1b NS3/4A protease R155K mutant assessed as substrate cleavage using Ac-C(Eu)DDMEEAbu(COO)ASK(QSY7)-amide as substrate incubated for 30 mins prior to substrate addition by time-resolved fluorescence assay.
The nature of data set [6]: Inhibition of Hepatitis C virus genotype 3a NS3/4A protease assessed as substrate cleavage using Ac-C(Eu)DDMEEAbu(COO)ASK(QSY7)-amide as substrate incubated for 30 mins prior to substrate addition by time-resolved fluorescence assay. Also on record: species or system Hepatitis C virus subtype 3a.
A short description of data set [7]: AUC in rat at 5 mg/kg, po. In kind it is ADME, organism-based. The arrangement: dose 5 mg/kg, route oral. Conditions: plasma. An outline of the steps:
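Rats were dosed orally at 5 mg/kg, with the compound given in methyl cellulose vehicle.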

For the molecule `C=C[C@@H]1C[C@]1(NC(=O)[C@@H]1C[C@@H]2CN1C(=O)[C@H](C1CCCCC1)NC(=O)O[C@@H]1C[C@H]1CCCCCc1c(nc3ccccc3c1OC1CCN(CCOC(F)(F)F)CC1)O2)C(=O)NS(=O)(=O)C1(C)CC1`, the pIC50 on NS3 protease [1] was 9.32; in data set [2] it was 9.82; on NS3 protease [3] it was 8.80; on NS3 protease [4], 8.88; at NS3 protease [5], 9.82; in data set [6], 8.91.
Consider `C=C[C@@H]1C[C@]1(NC(=O)[C@@H]1C[C@@H]2CN1C(=O)[C@H](C1CCCCC1)NC(=O)O[C@@H]1C[C@H]1CCCCCc1c(nc3ccccc3c1O[C@H]1C[C@H]3CC[C@@H](C1)N3CCOC)O2)C(=O)NS(=O)(=O)C1(C)CC1`, for which the pIC50 at NS3 protease [1] was 9.72; in data set [2], 10.70; at NS3 protease [3], 9.44; on NS3 protease [4], 9.46; at NS3 protease [5], 10.30; in data set [6] it was 9.55.
Regarding `C=C[C@@H]1C[C@]1(NC(=O)[C@@H]1C[C@@H]2CN1C(=O)[C@H](C1CCCCC1)NC(=O)O[C@@H]1C[C@H]1CCCCCc1c(nc3ccccc3c1OCCCNC1CCC1)O2)C(=O)NS(=O)(=O)C1(C)CC1`, the pIC50 on NS3 protease [1] was 9.52; in data set [2], 10.70; at NS3 protease [3] it was 9.52; on NS3 protease [4], 9.40; at NS3 protease [5], 10.00; in data set [6], 8.92.
For `C=C[C@@H]1C[C@]1(NC(=O)[C@@H]1C[C@@H]2CN1C(=O)[C@H](C1CCCCC1)NC(=O)O[C@@H]1C[C@H]1CCCCCc1c(nc3ccccc3c1OC1CCN(CCOC)CC1)O2)C(=O)NS(=O)(=O)C1(C)CC1`, the pIC50 was 9.82 on NS3 protease [1]; 10.70 in data set [2]; 8.84 on NS3 protease [3]; 8.71 at NS3 protease [4]; 9.74 on NS3 protease [5]; 8.88 in data set [6].
Consider `C=C[C@@H]1C[C@]1(NC(=O)[C@@H]1C[C@@H]2CN1C(=O)[C@H](C1CCCCC1)NC(=O)O[C@@H]1C[C@H]1CCCCCc1c(nc3ccccc3c1OCCCNC1CC(F)(F)C1)O2)C(=O)NS(=O)(=O)C1(C)CC1`, for which the pIC50 is 9.49 on NS3 protease [1]; 11.00 in data set [2]; 9.42 at NS3 protease [3]; 9.28 on NS3 protease [4]; 9.74 on NS3 protease [5]; 8.70 in data set [6].
On to `C=C[C@@H]1C[C@]1(NC(=O)[C@@H]1C[C@@H]2CN1C(=O)[C@H](C(C)(C)C)NC(=O)O[C@@H]1C[C@H]1CCCCCc1c(nc3ccccc3c1O[C@@H]1C[C@H]3CC[C@@H](C1)N3CC)O2)C(=O)NS(=O)(=O)C1(C)CC1`, for which the pIC50 at NS3 protease [1] was 9.24; in data set [2] it was 10.70; on NS3 protease [3], 9.39; on NS3 protease [4], 9.34; on NS3 protease [5] it was 9.92; in data set [6], 8.92.
As to `C=C[C@@H]1C[C@]1(NC(=O)[C@@H]1C[C@@H]2CN1C(=O)[C@H](C1CCCCC1)NC(=O)O[C@@H]1C[C@H]1CCCCCc1c(nc3ccccc3c1OCCCN1CCN(C)CC1)O2)C(=O)NS(=O)(=O)C1(C)CC1`, the pIC50 at NS3 protease [1] was 9.42; in data set [2], 11.00; at NS3 protease [3] it was 9.59; at NS3 protease [4], 9.30; at NS3 protease [5], 10.30; in data set [6], 8.94. Moreover, the AUC in data set [7] is 0.1 µM·h.
For `C=C[C@@H]1C[C@]1(NC(=O)[C@@H]1C[C@@H]2CN1C(=O)[C@H](C1CCCCC1)NC(=O)O[C@@H]1C[C@H]1CCCCCc1c(nc3ccccc3c1OCCCN1CCOCC1)O2)C(=O)NS(=O)(=O)C1(C)CC1`, the pIC50 at NS3 protease [1] was 9.00; in data set [2] it was 11.00; at NS3 protease [3], 9.01; at NS3 protease [4], 8.51; on NS3 protease [5], 9.57; in data set [6], 8.72.
For the molecule `C=C[C@@H]1C[C@]1(NC(=O)[C@@H]1C[C@@H]2CN1C(=O)[C@H](C1CCCCC1)NC(=O)O[C@@H]1C[C@H]1CCCCCc1c(nc3ccccc3c1OC1CCN(CC(F)(F)F)CC1)O2)C(=O)NS(=O)(=O)C1(C)CC1`, the pIC50 on NS3 protease [1] was 7.89; in data set [2] it was 9.40; at NS3 protease [3] it was 7.57; on NS3 protease [4], 7.58; on NS3 protease [5], 8.47; in data set [6], 6.98.
As to `C=C[C@@H]1C[C@]1(NC(=O)[C@@H]1C[C@@H]2CN1C(=O)[C@H](C1CCCCC1)NC(=O)O[C@@H]1C[C@H]1CCCCCc1c(nc3ccccc3c1OC1CCN(CCS(C)(=O)=O)CC1)O2)C(=O)NS(=O)(=O)C1(C)CC1`, the pIC50 is 8.68 on NS3 protease [1]; 10.70 in data set [2]; 8.42 on NS3 protease [3]; 8.28 on NS3 protease [4]; 9.68 on NS3 protease [5]; 8.29 in data set [6].
As to `C=C[C@@H]1C[C@]1(NC(=O)[C@@H]1C[C@@H]2CN1C(=O)[C@H](C1CCCCC1)NC(=O)O[C@@H]1C[C@H]1CCCCCc1c(nc3ccccc3c1OC1CCN(C(=O)OC(C)(C)C)CC1)O2)C(=O)NS(=O)(=O)C1(C)CC1`, the pIC50 at NS3 protease [1] is 7.87; in data set [2] it was 9.80; at NS3 protease [3], 7.84; at NS3 protease [4], 7.68; at NS3 protease [5], 8.88; in data set [6], 6.72.
As for `C=C[C@@H]1C[C@]1(NC(=O)[C@@H]1C[C@@H]2CN1C(=O)[C@H](C1CCCCC1)NC(=O)O[C@@H]1C[C@H]1CCCCCc1c(nc3ccccc3c1OC1CCN(CCF)CC1)O2)C(=O)NS(=O)(=O)C1(C)CC1`, the pIC50 was 8.89 at NS3 protease [1]; 11.00 in data set [2]; 8.78 on NS3 protease [3]; 8.67 on NS3 protease [4]; 9.89 on NS3 protease [5]; 8.67 in data set [6].
In the case of `C=C[C@@H]1C[C@]1(NC(=O)[C@@H]1C[C@@H]2CN1C(=O)[C@H](C1CCCCC1)NC(=O)O[C@@H]1C[C@H]1CCCCCc1c(nc3ccccc3c1O[C@H]1C[C@H]3CC[C@@H](C1)N3)O2)C(=O)NS(=O)(=O)C1(C)CC1`, the pIC50 on NS3 protease [1] is 10.30; in data set [2], 11.00; at NS3 protease [3], 9.89; on NS3 protease [4], 10.10; at NS3 protease [5] it was 10.70; in data set [6] it was 9.96.
Consider `C=C[C@@H]1C[C@]1(NC(=O)[C@@H]1C[C@@H]2CN1C(=O)[C@H](C(C)(C)C)NC(=O)O[C@@H]1C[C@H]1CCCCCc1c(nc3ccccc3c1O[C@@H]1C[C@H]3CC[C@@H](C1)N3CCOC)O2)C(=O)NS(=O)(=O)C1(C)CC1`, for which the pIC50 at NS3 protease [1] was 8.84; in data set [2], 10.70; at NS3 protease [3], 9.07; at NS3 protease [4], 8.90; at NS3 protease [5], 9.55; in data set [6], 8.33.
In the case of `C=C[C@@H]1C[C@]1(NC(=O)[C@@H]1C[C@@H]2CN1C(=O)[C@H](C1CCCCC1)NC(=O)O[C@@H]1C[C@H]1CCCCCc1c(nc3ccccc3c1OC1CCOCC1)O2)C(=O)NS(=O)(=O)C1(C)CC1`, the pIC50 at NS3 protease [1] is 8.68; in data set [2], 10.52; on NS3 protease [3] it was 8.47; at NS3 protease [4] it was 8.39; at NS3 protease [5], 9.59; in data set [6], 7.96.
Consider `C=C[C@@H]1C[C@]1(NC(=O)[C@@H]1C[C@@H]2CN1C(=O)[C@H](C1CCCCC1)NC(=O)O[C@@H]1C[C@H]1CCCCCc1c(nc3ccccc3c1OCCCN1CC(F)(F)C1)O2)C(=O)NS(=O)(=O)C1(C)CC1`, for which the negative logarithm of the IC50 (pIC50) on NS3 protease [1] is 8.70; in data set [2] it was 10.52; at NS3 protease [3] it was 8.89; at NS3 protease [4], 8.43; on NS3 protease [5], 9.30; in data set [6], 8.12.
Consider `C=C[C@@H]1C[C@]1(NC(=O)[C@@H]1C[C@@H]2CN1C(=O)[C@H](C1CCCCC1)NC(=O)O[C@@H]1C[C@H]1CCCCCc1c(nc3ccccc3c1OCCCN1CC(F)C1)O2)C(=O)NS(=O)(=O)C1(C)CC1`, for which the pIC50 on NS3 protease [1] is 9.10; in data set [2], 10.70; on NS3 protease [3] it was 9.01; on NS3 protease [4], 8.71; on NS3 protease [5] it was 9.80; in data set [6], 8.35.
For the molecule `C=C[C@@H]1C[C@]1(NC(=O)[C@@H]1C[C@@H]2CN1C(=O)[C@H](C(C)(C)C)NC(=O)O[C@@H]1C[C@H]1CCCCCc1c(nc3ccccc3c1O[C@H]1C[C@H]3CC[C@@H](C1)N3CCOC)O2)C(=O)NS(=O)(=O)C1(C)CC1`, the pIC50 at NS3 protease [1] was 10.22; in data set [2] it was 11.00; on NS3 protease [3] it was 9.15; at NS3 protease [4], 9.32; on NS3 protease [5] it was 10.70; in data set [6], 9.85.
